B1: tRNA (parent)
chain: GUUCCGUUGGCGUAAUGGUAACGCGUCUCCCUCCUAAGGAGAAGACUGCGGGUUCGAGUCCCGUACGGAACG

Variants at the floor of the assay were thinned out. Some results are limits rather than exact numbers.

In the data set the parent is B1. Nature of the data set: yeast fitness relative to wild type (ratio to wild type); higher = fitter; tRNA-Arg(CCU), competitive growth, 37 C, YPD. A digest of the protocol:
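Variants of the tRNA-Arg(CCU) gene were chemically synthesised with a 3% per-site mutation rate across 69 sites and placed at the native genomic locus in Saccharomyces cerevisiae. Six parallel replicates of the pooled strains were competed in YPD at 37°C for 24 hours, and gene amplicons from the start and end populations were read by 100-nucleotide paired-end sequencing. Darwinian fitness relative to wild type was derived from changes in genotype frequencies. Genotypes required ≥ 100 starting reads, and estimates < 0.5 were set to 0.5.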
Regarding GUUCCGUUGGCGUAAUGGUAACGUGUCUCCCUCGUAAGGAGAAGACUGCGGGUUCAAGUCCCGUACGGAACG, the yeast fitness is ≤ 0.5. The value for GUUCCGUUGGCGUAAUGGUAACGUGUCUCCUUCCUAAGGAGAAGACUGUGGGUUCGAGUCCCGUACGGAUCG was 0.64. The figure for GUUCCGUUGGCGUAAUGGUAACGUGUCUCCCUUCUAAGGAGAAGACUGCGGGUUCGAGUCCCGUACGGAACG is 0.747.

Turning to GUUCCGUUGGCGUAAUGGUAACGUGUCUCCGUCCUAAGGAGAAGACUGCGGGUUCGAGUCCCGUUCGGAACG, the yeast fitness amounted to 0.508. On to GUUCCGUUGGCGUAAUGGUAACGUGUCUCCUUCCUAAGGAGGAGACUGCGGGUUCGAGUCCCGUACGGAACG, for which the yeast fitness stood at 0.574. The figure for GUUCCGUUGGCGUAAUGGUAACGUGUCUCCCUCGUAAGGAGAAGACUGCGGGUUCGUGUCGCGUACGGAACG is ≤ 0.5; for GUUCCGUUGGCGUAAUGGUAACGUGUCUCCCUCUUAAGGGGAAGACUGCGGGUUGGAGUCCCGUACGGAACG it is ≤ 0.5; for GUUCCGUUGGCGUAAUGGUAACGUGUCUCCCUCGUAAGGAGAAGACUGCGAGUUCGAGUCCCGUACGGAACG it is 0.663. Take GUUCCGUUGGCGUAAUGGUAACGUGUCUCCCUCGUAAGGAGAAGACUGCGGGUUCGAGUCCUGUACGGAACG: the yeast fitness worked out at 0.584. Regarding GUUCCGUUGGCGUAAUGGUAACGUGUCUCCGUCCUAAGGAGAAGACUGCGGGUUCGAGUCCCGCACGGAACG, the yeast fitness turned out to be 0.572. The figure for GUUCCGUUGGCGUAAUGGUAACGUGUCUCCGUUCUAAGGAGAAGACUGCGGGUUCGAGACCUGUACGGAACG is ≤ 0.5; for GUUCCGUUGGCGUAAUGGUAACGUGUCUCCCUUCUAAGGAAAAGACUGCGGGUUCGAGUCUCGUACGGAACG it is ≤ 0.5; for GUUCCGUUGGCGUAAUGGUAACGUGUCUCCCUCAUAAGAAGAAGACUGCGGGUUCGAGUCCCGUACGGAACG it is 0.535. The value for GUUCCGUUGGCGUAAUGGUAACGUGUCUCCGUCCUAAGGAGAAGACUGCAGGUUCGAGUCCCGCACGGAACG was ≤ 0.5; that for GUUCCGUUGGCGUAAUGGUAACGUGUCUCCCUCGUAAGGAGAAGACUGCGGGUUCGAGUCCCGUACGGAACG was 0.72.

As for GUUCCGUUGGCGUAAUGGUAACGUGUCUCCCUCUUAAGGAGAAGACUGCGGGUUCGAGUCCCGUACGGAACG, the yeast fitness stood at 0.688. Take GUUCCGUUGGCGUAAUGGUAACGUGUCUCCCUCUUAAGGGGAAGACUGCAGGUUGGAGUCCCGUACGGAACG: the yeast fitness was ≤ 0.5. Turning to GUUCCGUUGGCGUAAUGGUAACGUGUCUCCCUCGUAAGGAGAAGUCUGCGGGUUCGAGUCCCGUACGCAACG, the yeast fitness was ≤ 0.5. On to GUUCCGUUGGCGUAAUGGUAACGUGUCUCCGUCCUAAGGAGAAGACUGCGGGUUCGAGUCGCGUACGGAACG, for which the yeast fitness came out at 0.513. The figure for GUUCCGUUGGCGUAAUGGUAACGUGUCUCCCUACUAAGGGGAAGACUGCGGGUUCGAGUCCCGUACGGAACG is 0.513. On to GUUCCGUUGGCGUAAUGGUAACGUGUCUCCUUCCUAAGGAGAAGACUGCGGGUACGAGUCCCGUACGGAACG, for which the yeast fitness was ≤ 0.5.

Consider GUUCCGUUGGCGUAAUGGUAACGUGUCUCCCUUCUAAGGAGAACACUGCGGGUUCGAGUCCCGUACGGAACG, for which the yeast fitness amounted to 0.633. The figure for GUUCCGUUGGCGUAAUGGUAACGUGUCUCCUUCCUAAGGAGAAGACUGCGGGUUCGAGUCCCGUACGGAACG is 0.96; for GUUCCGUUGGCGUAAUGGUAACGUGUCUCCGUCCUAAGGAGAAGACUGCGGGUUCGAGUCCCGUACGGAACG it is 0.845; for GUUCCGUUGGCGUAAUGGUAACGUGUCUCCCUGUUAAGGAGAAGACUGCGGGUUCGAGUCCCGUACGGAACG it is 0.672. For the variant GUUCCGUUGGCGUAAUGGUAACGUGUCUCCGUCGUAAGGAGAUGACUGCGGGUUCGAGUCCCGUACGCGACG, the yeast fitness was ≤ 0.5. Consider GUUCCGUUGGCGUAAUGGUAACGUGUCUCCCUGCUAAGGAGAAGACUGCGGCUUCGAGUCUCGUACGGAACG, for which the yeast fitness is ≤ 0.5. The figure for GUUCCGUUGGCGUAAUGGUAACGUGUCUCCCUUCUAAGGAGAAGAUUGAGGGUUCGAGUCCUGUACGGUACG is ≤ 0.5; for GUUCCGUUGGCGUAAUGGUAACGUGUCUCCGUCCUAAGGAGAAGAUUGCGGGUUCGAGUCCCGUACGGAACG it is 0.562; for GUUCCGUUGGCGUAAUGGUAACGUGUCUCCGUCCUAAGGAGAGGACUGCGGGUUCGAGUCCCGUACGGAACG it is 0.69.

For GUUCCGUUGGCGUAAUGGUAACGUGUCUCCGUCCUAAGGAGAAAACUGCGGGUUCGAGUCCCGUACGGAACG, the yeast fitness is 0.508. For GUUCCGUUGGCGUAAUGGUAACGUGUCUCCGUCCUAAGGAGAAAACUGCGGGUUCGAGUCCCGAACGGAACG, the yeast fitness is ≤ 0.5. On to GUUCCGUUGGCGUAAUGGUAACGUGUCUCCCUUCUAAGGAGAAGACUACGGGUUCGAGUCUCGUACGGAACG, for which the yeast fitness is ≤ 0.5.

Regarding GUUCCGUUGGCGUAAUGGUAACGUGUCUCCUUCCUAAGGAGAAGACUGCGGGUUCGAGUCCCGUACGUAACG, the yeast fitness stood at 0.544. As for GUUCCGUUGGCGUAAUGGUAACGUGUCUCCUUCCUAAGGAGAAGACUGUGGGUUCGAGUCCCGUACGGAACG, the yeast fitness came out at 0.874.

As to GUUCCGUUGGCGUAAUGGUAACGUGUCUCCCUGCUAAGGAGAAGACUGCGGGCUUGAGUCCCGUACGGAGCG, the yeast fitness is ≤ 0.5. Consider GUUCCGUUGGCGUAAUGGUAACGUGUCUCCCUACUAAGGAGAAGACCGCGGGUUCGAGUCCCGUACGGAACG, for which the yeast fitness was 0.516. The value for GUUCCGUUGGCGUAAUGGUAACGUGUCUCCCUGUUAAGGAGAAGACUGCGGGUUCGAGUCCUGUACGGAACG was ≤ 0.5.
